Laboratory results: ChEMBL document CHEMBL4513216, “Probing the Open Global Health Chemical Diversity Library for Multistage-Active Starting Points for Next-Generation Antimalarials” (ACS Infect Dis, 2020)

assay: Toxicity liver stage against HepG2, at 10uM; type: cell-based; design: test concentration 10 uM, cell line HepG2-A16-CD81EGFP; settings: human, HepG2-A16-CD81EGFP cells; read-out: INHIBITION
Procedure, shortened: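 Uninfected HepG2-A16-CD81EGFP cells, 3 × 10^3 per well, 1536-well, plated on prespotted compound at 10 μM final, parasite-free screening media added to match infected plates; puromycin 10 μM positive, DMSO 0.5% negative; run in parallel with 48 h PbLuc assay at 37 °C, 5% CO2; viability by CellTiter-Glo luminescence, normalized to controls.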

Compound | cytotoxicity at 10 µM [%]
O=c1c2ccccc2nc2n1C(CSc1ccc(F)cc1)CN2 (stereo not drawn) | 11.2
CN(C)c1nc(N)nc(CN2CCCC2c2ccsc2)n1 (stereo not drawn) | -19.6
CNCc1cn(C[C@H]2CC3CCN2C[C@@H]3C(=O)Nc2ccccc2)nn1 (stereo partly drawn) | -0.288
COCCNc1c(-c2ccc(C)cc2)c(=O)c1=O | -5.15
CCC(CC)NC(=O)c1cccnc1N1CCCC1c1ccccn1 (stereo not drawn) | 10.3
CC(=O)N1N=C(c2cccs2)OC1C(=O)NCCc1cccc(Cl)c1 (stereo not drawn) | -1.66
O=C1CN(C(=O)c2cccc(C(F)(F)F)c2)CC(O)CN1CC1CC1 (stereo not drawn) | -4.65
CC(C)CNC(=O)c1cn(C)c(=O)c2ccccc12 | 1.28
Cn1cccc1C(O)CNC(=O)c1cccc(Cl)c1 (stereo not drawn) | -1.94
Cc1ccsc1C(O)CNC(=O)Cc1ccc(S(=O)(=O)C(C)C)cc1 (stereo not drawn) | -1.21
Cc1ccc(F)cc1S(=O)(=O)Nc1cnc(N2CCCC2)nc1 | 3.91
CCCC(=O)N1CCC2(CC1)CN(Cc1cccc(C)n1)C(=O)CO2 | -5.05
Cc1nc(CN2CCC3(CCN(Cc4cnn(C)c4)C3)C2=O)cs1 (stereo not drawn) | 6.81
O=C1CC(c2ccc(O)cc2)c2sc(C(=O)O)c(-c3ccccc3)c2N1 (stereo not drawn) | -0.472
O=C(Nc1ccc(I)cc1C(=O)NCCN1CCOCC1)c1cccs1 | -5.09
O=C(c1ccoc1)N1CCC2(CC1)C(=O)Nc1ccccc12 | -13.6
CNC(=O)[C@@]12CCCN(c3ncccn3)[C@@H]1CN(C(=O)NC(C)C)C2 | 0.614
CCn1nc(C)c2nn(CC(=O)NC3CCSCC3)cc21 | -3.57
Cc1c(-c2cc(C(=O)N3CCc4ncc(Cl)cc4C3)on2)cnn1C | -3.07
O=C1CN(C(=O)CCn2c(C(F)(F)F)cc3cccnc32)CCN1 | -13
Cc1nc(Nc2nnc(C)s2)cc(C2CCCN2c2ccncn2)n1 (stereo not drawn) | -14.3

Compound | cytotoxicity at 10 µM [%]
Cc1cccc(C(=O)N2C[C@@H]3CC[C@H](Oc4cccc(F)c4)[C@@H]3C2)n1 | -14.7
C[S+]([O-])CCNC(=O)N1CCSC2(CCCCC2)C1 (stereo not drawn) | -0.363
CC(C)(C)NC(=O)CNc1ccc(Br)cn1 | -2.81
COc1ccc(CNc2nc(C3CC3)no2)cc1OC | 4.44
CCC(O)(CNCc1cc[nH]n1)c1ccc(Br)cc1 (stereo not drawn) | 2.69
CN1N=C(c2nc(Cc3cccc(Br)c3)no2)CCC1=O | -6.09
CC(C)Cc1noc(CN2CCC(C(=O)NCC3CCCO3)CC2)n1 (stereo not drawn) | 3.13
Cc1cc(CNS(C)(=O)=O)ccc1N(C)C | -11.5
COc1ccccc1NC(=O)CC(C)NCc1scnc1C (stereo not drawn) | 0.686
Cc1cc(Br)oc1C(=O)N1CCC(N(C)C)CC1 | -4.71
NC(=O)C1CCN(CCc2ccc(NCc3cccnc3)cc2)CC1 | 8.02
CC(C)c1cccc(CSc2nnc(Cn3cncn3)o2)n1 | 13
COc1cccc(CCCn2cnnc2[S+](C)[O-])c1 (stereo not drawn) | -12.7
COc1ccsc1C(=O)Nc1cc(Cl)c(=O)n(C)c1 | 2.05
CN(C)c1nccc(N(C)C2CCCCC2)n1 | -6.37
Cc1c(NCCOCC(F)(F)F)cccc1C(=O)N1CCCC1 | -0.595
Cc1[nH]ccc1C(=O)Nc1cccc(CN2CCC(CO)CC2)c1 | -9.37
COC[C@@H]1CCC[C@]12CN(S(=O)(=O)c1cn(C)cn1)CCO2 | 4.06
CC(C)c1nccc([C@H]2C[C@@H]3CCN(Cc4ccoc4)C[C@H]3O2)n1 | -4.45
COCC(=O)N1CCC2(CC1)CC(CC(=O)NC1CC1)c1ccccc12 (stereo not drawn) | 0.873
O=C(NCCC1CCCCO1)c1cc(COc2ccccc2F)[nH]n1 (stereo not drawn) | 6.57

Compound | cytotoxicity at 10 µM [%]
O=C(Nc1ccc2occc2c1)N1CCCC(O)(CO)CC1 (stereo not drawn) | -0.735
CN(Cc1ncnn1C1Cc2ccccc2C1)C1CCS(=O)(=O)C1 (stereo not drawn) | -2.14
Cc1nc(CC(C)C)cc(C(=O)N2C[C@@H](CN(C)C)[C@@H](CO)C2)n1 | 0.868
Cc1nc2c(c(NCC3Cc4ccccc4CN3C)n1)CCNCC2 (stereo not drawn) | -9.08
CC(C)c1ccn(C2(C(=O)O)CCN(c3cc(C(N)=O)ccn3)CC2)n1 | 1.71
CCN(CC)CCn1cnc(-c2ccccc2)c1-c1ncc[nH]1 | 4.03
CCc1nc(N2CCN(CCOC)CC2)c2cnn(C)c2n1 | 0.363
COc1cc(C)ccc1S(=O)(=O)N1CC[C@](C)(O)[C@H](C)C1 | 7.52
Cc1cccc(OC2CN(C(=O)C3CC(=O)N(C(C)(C)C)C3)C2)c1 (stereo not drawn) | 4.4
COc1cc(-n2cc(CCO)cn2)ccc1NC(C)=O | 9.81
CCc1cc(NCCCOC2CCN(C)CC2)ncn1 | -8.34
Cn1c(CN2CCCCC2)nnc1C1CCN(c2nccc(N)n2)CC1 | -7.98
Cc1ccccc1CC1(C(=O)O)CCCN(c2ncnc3[nH]ccc23)C1 (stereo not drawn) | 3.63
COc1ccc(Oc2cccc(C#N)n2)cc1CN1CCCC1 | -1.86
O=S1(=O)C[C@@H]2[C@H](C1)N(Cc1cc(Cl)cc(Cl)c1)CCN2CC1CC1 | 27.6
Cc1cc(Nc2nc(C)cs2)nc(C2CCCCN2CCO)n1 (stereo not drawn) | 1.8
CC1CCCCN1Cc1ccc(-c2ccccc2C(=O)O)cc1 (stereo not drawn) | 6.74
COCCN1CCC(NCc2c(F)cccc2F)C1 (stereo not drawn) | -5.95
CCc1nc(CN2CCCN(C(=O)c3ccnc(C)n3)CC2)cs1 | -13.4
Cn1c(C2CC2)nc2c1CCN(Cc1nc(-c3ccsc3)no1)C2 | 8.73
Cc1cc(NC(=O)NCC(O)COc2ccccc2)n(C)n1 (stereo not drawn) | -3.19

Compound | cytotoxicity at 10 µM [%]
CCn1cc(NC(=O)NCC(c2ccsc2)N(C)C)cn1 (stereo not drawn) | -8.01
Cc1nc(C2CCCN(C(=O)Cn3ccccc3=O)C2)sc1C (stereo not drawn) | 1.5
O=C(NCCNC(=O)c1scnc1Cl)c1cccs1 | -9.44
CCOCCN1CCN(Cc2cccc(C(=O)N(C)C)c2)CC1CC (stereo not drawn) | -5.83
CCN1CCN(c2ccc(CNC(=O)c3cc(C)on3)cn2)CC1 | -11
CC(=O)NCCNC(=O)CN1CCOC(Cn2cc(C)cn2)C1 (stereo not drawn) | -4.44
CCc1n[nH]c(C2CN(CCS(C)(=O)=O)CCO2)n1 (stereo not drawn) | -18
c1ncn(CC2CN(CC3CCCCC3)CCO2)n1 (stereo not drawn) | -14.8
Cn1nc(C(=O)N2CCCC(n3cncn3)C2)ccc1=O (stereo not drawn) | -17.4
Cn1ccc(CN2CCC(Oc3ccccc3)CC2)cc1=O | -3.71
Cc1noc(C(C)C)c1C(=O)NCc1cc(F)cc(F)c1 | -5.54
CCOc1cc(C(=O)N2CCCC(c3cc(C(N)=O)[nH]n3)C2)ccn1 (stereo not drawn) | -7.37
O=c1[nH]c(CCN2CCCC(Cn3cncn3)C2)nc2ccccc12 (stereo not drawn) | -8.62
COc1cccc(CCNCc2c(C)nn(C)c2N(C)C)c1 | -1.6
COc1ccc(-c2cnc(CN3CCn4c(C)nnc4C3)o2)cc1 | -13.5
Cc1nnc2n1CCN(CCS(=O)(=O)c1ccccc1)C2 | -9.7
Cc1cc(C)n(CC2CN(Cc3nc(-c4ccoc4)no3)CCO2)n1 (stereo not drawn) | -8.13
CC(C)[C@H](N)c1nnc(SCC(=O)Nc2ccc(Br)cc2)o1 | -5.15
CN(C)CCN1CCOCC2(C1)CN(Cc1ccsc1)CCO2 (stereo not drawn) | -0.439
CC(C)(C)c1cc(=O)[nH]c(C2(N)CCCCC2)n1 | 16.5
